Results from ChEMBL document CHEMBL4033702, “Challenges in the development of an M4 PAM preclinical candidate: The discovery, SAR, and in vivo characterization of a series of 3-aminoazetidine-derived amides” (Bioorg Med Chem Lett, 2017).
Converted amounts (≈) assume the structure as drawn.

Legend:
[1] = biological target: T1, Muscarinic acetylcholine receptor M4 (Homo sapiens) (UniProt P08173); assay: Positive allosteric modulation of human M4 receptor expressed in CHO cells co-expressing Gqi5 assessed as increase in acetylcholine-induced calcium mobilization relative to acetylcholine; assay type: functional, cell-based
T1 sequence (whole entry): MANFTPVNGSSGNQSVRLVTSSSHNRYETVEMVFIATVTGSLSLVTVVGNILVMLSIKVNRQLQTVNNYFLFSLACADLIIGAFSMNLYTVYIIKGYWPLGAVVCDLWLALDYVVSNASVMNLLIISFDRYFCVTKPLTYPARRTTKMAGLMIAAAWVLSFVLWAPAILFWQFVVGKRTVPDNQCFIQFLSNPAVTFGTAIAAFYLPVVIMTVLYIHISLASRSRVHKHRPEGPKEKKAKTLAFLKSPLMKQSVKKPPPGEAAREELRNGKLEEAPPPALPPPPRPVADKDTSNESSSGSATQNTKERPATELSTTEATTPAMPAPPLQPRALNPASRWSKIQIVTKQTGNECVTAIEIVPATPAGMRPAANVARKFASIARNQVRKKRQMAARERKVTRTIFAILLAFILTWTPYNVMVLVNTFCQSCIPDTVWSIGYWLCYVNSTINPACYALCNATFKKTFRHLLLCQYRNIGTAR
In short: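 Calcium mobilization in CHO cells stably co-expressing hM4 and Gqi5, tested in the presence of a fixed EC20 concentration of acetylcholine. Values are means of three independent experiments, each run in triplicate.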

[2] = Clearance in Sprague-Dawley rat; assay type: ADME; conditions: in vivo
In short: (§1)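 IV and PO pharmacokinetics in male Sprague-Dawley rats, n = 1–3. The oral dose was a 2–3 mg/kg solution. Plasma clearance, Vss and oral bioavailability were determined.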

[3] = biological target: T2, Cytochrome P450 3A4 (Homo sapiens, UniProt P08684); assay: Inhibition of CYP3A4 (unknown origin); assay type: ADME
T2 sequence (P08684 whole entry): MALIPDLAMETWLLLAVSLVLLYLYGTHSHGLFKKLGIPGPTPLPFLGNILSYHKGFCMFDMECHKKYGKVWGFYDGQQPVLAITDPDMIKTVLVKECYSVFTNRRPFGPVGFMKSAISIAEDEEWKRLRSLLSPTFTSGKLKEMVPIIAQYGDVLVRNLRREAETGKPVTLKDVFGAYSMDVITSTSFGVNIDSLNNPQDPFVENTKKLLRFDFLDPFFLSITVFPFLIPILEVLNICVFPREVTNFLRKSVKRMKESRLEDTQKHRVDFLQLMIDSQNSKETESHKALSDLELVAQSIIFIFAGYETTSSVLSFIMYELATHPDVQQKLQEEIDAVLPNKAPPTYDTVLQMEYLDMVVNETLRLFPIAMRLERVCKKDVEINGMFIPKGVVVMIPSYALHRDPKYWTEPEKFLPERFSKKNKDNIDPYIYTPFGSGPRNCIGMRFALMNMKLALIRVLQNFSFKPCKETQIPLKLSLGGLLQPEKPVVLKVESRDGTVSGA

[4] = biological target: Cytochrome P450 2C9 (Homo sapiens, UniProt P11712); assay: Inhibition of CYP2C9 (unknown origin); assay type: ADME
Cytochrome P450 2C9, sequence (P11712 whole entry): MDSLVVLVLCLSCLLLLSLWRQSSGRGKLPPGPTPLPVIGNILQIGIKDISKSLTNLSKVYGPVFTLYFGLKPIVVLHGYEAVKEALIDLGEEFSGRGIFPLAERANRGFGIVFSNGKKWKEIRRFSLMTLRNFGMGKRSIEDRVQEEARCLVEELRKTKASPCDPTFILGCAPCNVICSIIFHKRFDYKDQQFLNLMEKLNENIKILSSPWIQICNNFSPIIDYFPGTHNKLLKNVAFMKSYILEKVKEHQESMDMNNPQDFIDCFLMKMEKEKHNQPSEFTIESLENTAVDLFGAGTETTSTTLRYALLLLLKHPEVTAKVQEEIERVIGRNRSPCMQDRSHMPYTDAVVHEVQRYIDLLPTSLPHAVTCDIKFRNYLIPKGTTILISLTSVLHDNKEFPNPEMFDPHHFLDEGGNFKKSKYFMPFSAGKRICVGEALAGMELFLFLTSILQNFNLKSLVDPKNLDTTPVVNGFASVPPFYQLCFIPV

[5] = system: Rattus norvegicus; assay: Reversal of amphetamine-induced hyperlocomotion in Sprague-Dawley rat at 1 mg/kg, po pretreated 30 mins post habituation in the chamber followed by amphetamine injection after 30 mins measured after 60 mins; assay type: functional
In short: (§2)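 Male Sprague-Dawley rats, n = 6–24 per dose group, were habituated in the chamber for 30 min. The compound or vehicle (10% tween-80 in water, v/v) was then given orally. Amphetamine 0.75 mg/kg was injected subcutaneously 30 min later. Total ambulations over t = 60–120 min gave % reversal of AHL, reported as mean ± SEM.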

[6] = system: Rattus norvegicus; assay: Reversal of amphetamine-induced hyperlocomotion in Sprague-Dawley rat at 3 mg/kg, po pretreated 30 mins post habituation in the chamber followed by amphetamine injection after 30 mins measured after 60 mins; assay type: functional; in short: as §2
[7] = biological target: T3, Muscarinic acetylcholine receptor M4 (Rattus norvegicus) (UniProt P08485); assay: Activity at rat M4 receptor assessed as acetylcholine-induced calcium mobilization; assay type: functional
T3 sequence (whole entry): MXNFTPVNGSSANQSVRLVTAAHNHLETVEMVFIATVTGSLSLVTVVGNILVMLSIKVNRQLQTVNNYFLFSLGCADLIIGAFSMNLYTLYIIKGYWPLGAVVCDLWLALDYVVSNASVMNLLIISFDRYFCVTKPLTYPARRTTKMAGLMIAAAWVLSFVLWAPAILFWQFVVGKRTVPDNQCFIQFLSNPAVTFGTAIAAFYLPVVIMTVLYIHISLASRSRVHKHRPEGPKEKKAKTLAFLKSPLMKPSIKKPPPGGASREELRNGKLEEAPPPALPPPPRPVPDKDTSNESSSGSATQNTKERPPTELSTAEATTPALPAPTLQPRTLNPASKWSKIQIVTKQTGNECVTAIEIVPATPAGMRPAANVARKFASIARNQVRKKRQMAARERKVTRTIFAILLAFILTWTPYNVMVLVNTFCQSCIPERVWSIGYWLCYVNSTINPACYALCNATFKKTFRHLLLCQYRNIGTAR
In short: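 Ca2+ mobilization read-out. Acetylcholine concentration-response curves were run in the presence of the PAM to measure the fold-shift. An operational model was fitted to derive the PAM's affinity (KB) and cooperativity (αβ).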

[8] = species: Macaca fascicularis; assay: Activity at cynomolgus monkey M4 receptor assessed as acetylcholine-induced calcium mobilization
[9] = biological target: T1, Muscarinic acetylcholine receptor M4 (Homo sapiens); assay: Activity at human M4 receptor assessed as acetylcholine-induced calcium mobilization; assay type: functional
[10] = system: Rattus norvegicus; assay: Reversal of amphetamine-induced hyperlocomotion in Sprague-Dawley rat assessed as plasma concentration required for the effect at 3 mg/kg, po pretreated 30 mins post habituation in the chamber followed by amphetamine injection after 30 mins measured at 1.5 hrs post dose; assay type: functional, organism-based
In short: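 Rat AHL study: oral dosing 30 min after chamber habituation, then amphetamine 0.75 mg/kg s.c. 30 min later. Terminal plasma concentrations in the study animals were measured 1.5 hr after compound administration. From these, an in vivo plasma EC50 was derived, both total and unbound.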

[11] = system: Salmonella typhimurium; assay: Mutagenicity in Salmonella typhimurium by Ames test; assay type: toxicity; conditions: salmonella enterica subsp. enterica serovar typhimurium
[12] = biological target: T2, Cytochrome P450 3A4; assay: Time-dependent inhibition of CYP3A4 (unknown origin); assay type: ADME
[13] = biological target: T4, Cytochrome P450 1A2 (Homo sapiens, UniProt P05177); assay: Time-dependent inhibition of CYP1A2 (unknown origin); assay type: ADME
T4 sequence (P05177 whole entry): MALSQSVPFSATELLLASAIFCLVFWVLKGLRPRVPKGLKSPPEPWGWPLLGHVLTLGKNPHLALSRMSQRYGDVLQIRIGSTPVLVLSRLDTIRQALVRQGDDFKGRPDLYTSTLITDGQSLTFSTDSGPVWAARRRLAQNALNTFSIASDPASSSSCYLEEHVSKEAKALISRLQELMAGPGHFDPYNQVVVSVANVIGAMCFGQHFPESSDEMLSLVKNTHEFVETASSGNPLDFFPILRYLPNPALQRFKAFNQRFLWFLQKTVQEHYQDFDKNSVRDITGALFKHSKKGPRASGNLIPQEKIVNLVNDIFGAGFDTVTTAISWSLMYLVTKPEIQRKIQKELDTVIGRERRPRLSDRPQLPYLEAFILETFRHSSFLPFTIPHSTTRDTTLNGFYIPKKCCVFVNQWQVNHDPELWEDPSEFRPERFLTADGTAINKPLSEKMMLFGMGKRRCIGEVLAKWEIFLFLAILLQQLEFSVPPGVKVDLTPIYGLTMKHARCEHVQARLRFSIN

[14] = system: Rattus norvegicus; assay: Oral bioavailability in Sprague-Dawley rat at 2 to 3 mg/kg; assay type: ADME, organism-based; conditions: in vivo; in short: as §1
[15] = Oral bioavailability in Mongrel dog at 2 mg/kg administered as suspension; assay type: ADME, organism-based, Canis lupus familiaris; conditions: in vivo
In short: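 Female mongrel dogs were dosed orally with a 2 mg/kg suspension in a low-excipient vehicle, and oral bioavailability was determined.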

[16] = Kinetic solubility of the compound in FaSSIF at pH 6.5 measured after 1 hr; assay type: physicochemical; conditions: read-out: Kinetic_solubility
[17] = system: Brain; assay: Drug level in Sprague-Dawley rat brain at 0.1 mg/kg, po; assay type: ADME, organism-based; conditions: in vivo, read-out: Drug uptake
[18] = system: Brain; assay: Drug level in Sprague-Dawley rat brain at 0.3 mg/kg, po; assay type: ADME, organism-based; conditions: in vivo, read-out: Drug uptake
[19] = system: Brain; assay: Drug level in Sprague-Dawley rat brain at 1 mg/kg, po; assay type: ADME, organism-based; conditions: in vivo, read-out: Drug uptake

## Cc1nnc2sc(C(=O)NC3CN(c4cccc(F)c4F)C3)c(N)c2c1C
[1]
  %max: 88%
[2]
  clearance: 16 mL/min/kg
[3]
  IC50: 11000 nM
[4]
  IC50: 3800 nM
[5]
  Activity: 64%
[6]
  Activity: 74%
[7]
  Kb: 120 nM
[8]
  Kb: 890 nM
[9]
  Kb: 2000 nM
[10]
  fEC50: 0.66 nM
[10]; Rattus norvegicus, Sprague-Dawley
  EC50: 74 nM
[11]
  Activity: Non-Toxic
[12]
  TDI: Not Active
[13]
  TDI: Not Active
[14]
  F: 38%
[15]
  bioavailability: 11%
[16]
  solubility kinetic at 1 h: 15 µg/mL (≈ 38.5 µM)
[17]
  concentration: 9.9 nM
[18]
  concentration: 37 nM
[19]
  concentration: 140 nM
